Laboratory results taken from ChEMBL document CHEMBL1806352, “Discovery of imidazo[1,2-b]pyridazines as IKKβ inhibitors. Part 3: exploration of effective compounds in arthritis models” (Bioorg Med Chem Lett, 2011).

Experiments:
[1] = Permeability of the compound at pH 7.4 by PAMPA method; type: ADME; conditions: read-out: permeability
Method in brief: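 PAMPA was run with the donor filter coated with a phospholipid solution and the acceptor plate filled with acceptor buffer pH 7.4. Plates were incubated 4 h at 25 °C. Compound in both plates was quantified spectrometrically, and effective permeability Pe7.4 was calculated.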

[2] = Octanol-phosphate buffered saline distribution coefficient, log D of the compound at pH 7.4; type: physicochemical
Method in brief: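 PBS pH 7.4 and 1-octanol were mutually pre-saturated for over 12 h. Compound (200 µM) was dissolved in one phase, an equal volume of the other phase was added, and the mixture was shaken 30 min at room temperature. Both phases were assayed by HPLC or LC/MS. Log D7.4 was calculated as log of the octanol/PBS peak area ratio.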

[3] = Plasma concentration in BALB/c mouse at 30 mg/kg, po after 90 mins; type: ADME, organism-based; parameters: dose 30 mg/kg, route oral
[4] = Apparent permeability across MDCK cells at 10 uM after 1 hr by LC/MS/MS analysis; type: ADME, cell-based, Canis lupus familiaris; conditions: dog
Method in brief: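 MDCK cells were grown 6 days on transwells to form monolayers. Compound (10 µM in transport buffer, pH 6.0) was added apically. The basolateral side held buffer at pH 7.4 with 4% BSA, and metoprolol served as positive control. After 1 h at 37 °C, basolateral concentration was measured by LC/MS/MS. Papp was calculated from flux over 3600 s across a 0.33 cm² filter.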

[5] = Cmax in Wister-Lewis rat at 30 mg/kg, po; type: ADME, organism-based; parameters: dose 30 mg/kg, route oral; conditions: in vivo
Method in brief: (§1)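 Fed female Wistar–Lewis rats (7–8 weeks old, n = 3) were given 30 mg/kg orally as a suspension in 0.5% (w/v) methyl cellulose. Blood samples (0.3 ml) were taken at 0.5, 1, 2, 4, 8 and 24 h. Plasma levels were measured by LC/MS/MS and analysed non-compartmentally.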

[6] = Tmax in BALB/c mouse at 30 mg/kg, po; type: ADME, organism-based; parameters: dose 30 mg/kg, route oral; conditions: in vivo
Method in brief: (§2)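 Fed female BALB/c mice (7 weeks old, n = 3) received a single oral dose of 30 mg/kg suspended in 0.5% (w/v) methyl cellulose. Blood was drawn at 0.5, 1, 2, 4, 8 and 24 h, and plasma was stored at −20 °C. Drug was quantified by LC/MS/MS, and parameters were derived by non-compartmental analysis.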

[7] = Mean residence time in BALB/c mouse at 30 mg/kg, po; type: ADME, organism-based; parameters: dose 30 mg/kg, route oral; conditions: in vivo; method in brief: as §2
[8] = AUC (0 to 24 hrs) in Wister-Lewis rat at 30 mg/kg, po; type: ADME, organism-based; parameters: time < 24 hr, dose 30 mg/kg, route oral; conditions: plasma; method in brief: as §1
[9] = Cmax in BALB/c mouse at 30 mg/kg, po; type: ADME, organism-based; parameters: dose 30 mg/kg, route oral; conditions: in vivo; method in brief: as §2
[10] = Oral steady-state volume of distribution in BALB/c mouse at 30 mg/kg, po; type: ADME, organism-based; parameters: dose 30 mg/kg, route oral; conditions: in vivo, read-out: Vss/F; method in brief: as §2
[11] = AUC (0 to 24 hrs) in BALB/c mouse at 30 mg/kg, po; type: ADME, organism-based; parameters: time < 24 hr, dose 30 mg/kg, route oral; conditions: plasma; method in brief: as §2
[12] = Mean residence time in Wister-Lewis rat at 30 mg/kg, po; type: ADME, organism-based; parameters: dose 30 mg/kg, route oral; conditions: in vivo; method in brief: as §1
[13] = Tmax in Wister-Lewis rat at 30 mg/kg, po; type: ADME, organism-based; parameters: dose 30 mg/kg, route oral; conditions: in vivo; method in brief: as §1
[14] = Oral steady-state volume of distribution in Wister-Lewis rat at 30 mg/kg, po; type: ADME, organism-based; parameters: dose 30 mg/kg, route oral; conditions: in vivo, read-out: Vss/F; method in brief: as §1

Compound | Papp [1] [×10⁻⁶ cm/s] | logD [2] | concentration at […] [3] [ng/mL] | further results
O=C(NC[C@@H]1C[C@@H](F)CN1)c1ccc(-c2cnc3ccc(NCCCCCF)nn23)cc1F | 37 | 3.3 | 110 | –
CN(C)CCNC(=O)c1ccc(-c2cnc3ccc(NCC4CC4)nn23)cc1 | – | 2.5 | – | Papp at 1 h, 10 µM [4]: 2.1 ×10⁻⁶ cm/s
CSCCCNc1ccc2ncc(-c3ccc(C(=O)NC[C@@H]4C[C@@H](F)CN4)c(F)c3)n2n1 | 40 | 3 | 150 | –
O=C(c1ccc(-c2cnc3ccc(NCC4CC4)nn23)cc1)N(Cc1ccc(Cl)cc1)C[C@@H]1C[C@@H](F)CN1 | – | 5 | – | –
CCCCCNc1ccc2ncc(-c3ccc(C(=O)NC[C@@H]4C[C@@H](F)CN4)c(F)c3)n2n1 | > 50 | 4 | 93 | –
O=C(NC[C@@H]1C[C@@H](F)CN1)c1ccc(-c2cnc3ccc(NC4CCC4)nn23)cc1F | > 50 | 3.3 | 1400 | Papp at 1 h, 10 µM [4]: 7 ×10⁻⁶ cm/s; Cmax [5]: 16000 ng/mL; Tmax [6]: 1 h; MRT [7]: 2 h; AUC(0-t) at 24 h [8]: 95300 ng·h/mL; Cmax [9]: 750 ng/mL; Vd/F [10]: 32 L/kg; AUC(0-t) at 24 h [11]: 1860 ng·h/mL; MRT [12]: 5.1 h; Tmax [13]: 2.8 h; Vd/F [14]: 1.7 L/kg
CCCCNc1ccc2ncc(-c3ccc(C(=O)NC[C@@H]4C[C@@H](F)CN4)c(F)c3)n2n1 | > 50 | 3.5 | 600 | –
O=C(NC[C@@H]1CCCN1)c1ccc(-c2cnc3ccc(NCC4CC4)nn23)cc1F | 19 | 1.8 | 140 | –
CN(C)CCNC(=O)c1ccc(-c2cnc3ccc(NCC4CC4)nn23)nc1 | 14 | 2 | – | –
O=C(NC[C@@H]1C[C@@H](F)CN1)c1ccc(-c2cnc3ccc(NC4CCCC4)nn23)cc1F | > 50 | 3.6 | 660 | –

Second part, led by results:

Papp [1] [×10⁻⁶ cm/s] | logD [2] | concentration at […] [3] [ng/mL] | Compound | further results
11 | 2 | – | O=C(NCCN1CCCC1)c1ccc(-c2cnc3ccc(NCC4CC4)nn23)nc1 | –
14 | 2.2 | – | O=C(NC[C@@H]1CCCN1)c1ccc(-c2cnc3ccc(NCC4CC4)nn23)cc1Cl | –
> 50 | 2.7 | 110 | CN(C)CCNC(=O)c1ccc(-c2cnc3ccc(NCC4CC4)nn23)cc1F | Papp at 1 h, 10 µM [4]: 6.2 ×10⁻⁶ cm/s
> 50 | 2.8 | – | CSCCNc1ccc2ncc(-c3ccc(C(=O)NC[C@@H]4C[C@@H](F)CN4)c(F)c3)n2n1 | –
> 50 | 2.6 | 440 | O=C(NCCN1CCCC1)c1ccc(-c2cnc3ccc(NCC4CC4)nn23)cc1 | Papp at 1 h, 10 µM [4]: 2.3 ×10⁻⁶ cm/s
33 | 2.5 | 480 | O=C(NC[C@@H]1C[C@@H](F)CN1)c1ccc(-c2cnc3ccc(NCCCF)nn23)cc1F | –
> 50 | 3.1 | 540 | CCCNc1ccc2ncc(-c3ccc(C(=O)NC[C@@H]4C[C@@H](F)CN4)c(F)c3)n2n1 | –
> 50 | 2.8 | 290 | O=C(NCCN1CCCC1)c1ccc(-c2cnc3ccc(NCC4CC4)nn23)cc1F | Papp at 1 h, 10 µM [4]: 5.6 ×10⁻⁶ cm/s
> 50 | 2.8 | 420 | O=C(NC[C@@H]1C[C@@H](F)CN1)c1ccc(-c2cnc3ccc(NCCCCF)nn23)cc1F | –
> 50 | 3.1 | 380 | O=C(NC[C@@H]1C[C@@H](F)CN1)c1ccc(-c2cnc3ccc(NCC4CC4)nn23)cc1F | Papp at 1 h, 10 µM [4]: 4.2 ×10⁻⁶ cm/s; Cmax [5]: 4100 ng/mL; Tmax [6]: 1 h; MRT [7]: 2.3 h; AUC(0-t) at 24 h [8]: 23100 ng·h/mL; Cmax [9]: 260 ng/mL; Vd/F [10]: 78 L/kg; AUC(0-t) at 24 h [11]: 888 ng·h/mL; MRT [12]: 4.9 h; Tmax [13]: 4 h; Vd/F [14]: 6.5 L/kg
0.84 | 1.8 | – | O=C(NC[C@@H]1CCCN1)c1ccc(-c2cnc3ccc(NCC4CC4)nn23)cc1 | –
– | 3.4 | – | CCCN(C[C@@H]1C[C@@H](F)CN1)C(=O)c1ccc(-c2cnc3ccc(NCC4CC4)nn23)cc1 | –
